Apaf-1 act = activators of human Apaf-1 apoptosome, primary screen, biochemical, DEVD-Rh110 fluorescence, uHTS. Apaf-1 apoptosome caspase-3 activation; hits give low values. activity change, negative = activation, % at 20 µM. 330,000 tested, 0.31% active. AID 489031, 2010;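 active = activity change at or below -40% at 20 µM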
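Material: biochemical Apaf-1 apoptosome reconstitution; Medium: 20 mM HEPES buffer, pH 7.5, containing CHAPS and BSA; Reagent: dATP, cytochrome c, and (Z-DEVD)2-Rh110 caspase-3 substrate; Times: 30 min preincubation, 50 min reaction, room temperature; Signal: Rh110 fluorescence, excitation 480 nm, emission 540 nm; Measure: Caspase-3 activity via Apaf-1.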
Rh110 act interf = Rh110 fluorescence interference by putative Apaf-1 activators, confirmation, artefact control for Apaf-1 activator project, biochemical, 20 µM; shares compounds with Apaf-1 act; quenched caspase reaction, Ex480/Em540; fluorescence interference (activity change), % at 20 µM, hits read low; 980 tested, under 10 active;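 active = mean activity change at or below -40% when tested at 20 µM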
Apaf-1 act conf = Apaf-1 activators, single-dose retest, confirmation, biochemical, fluorescence, DEVD-Rh110, 20 µM | shares compounds with Apaf-1 act | reconstituted apoptosome caspase-3 activity; hits give low values | activity change, negative = activation, % at 20 µM | 980 tested, 5% active;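 active = mean activity change at or below -40%, meaning activation of 40% or more, at 20 µM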
Each line names hits and unclear results; the compound was inactive in the other large screens (follow-up assays come after a bar, where shown). The list is a sample of the results.

CNC[C@H](CC1CCCCC1)NC[C@H](Cc1ccccc1)NCCC12CC3CC(CC(C3)C1)C2	none
CNC(=S)N/N=C(\C)c1ccc(C)c(C)c1	Apaf-1 act -246.0 | Rh110 act interf inactive | Apaf-1 act conf inactive
Nc1c(O)cccc1C(=O)O	none
CCOC(=O)c1ccc(NC2=CC(=O)C(=O)c3ccccc32)cc1	none
Nc1nc2c(s1)CCc1c-2cnn1-c1ccccc1	none
CCC1C(=O)N=C(SCC(=O)Nc2nc3ccccc3s2)NC1=O (stereo unspecified)	none
COc1cc(CCc2ccccc2)c(C(=O)O)c(O)c1C/C=C(/C)CCC=C(C)C	none
COc1ccc(CN2C(=O)Cc3c2nc(N)c2c(N)nc(N4CCCCC4)c(C#N)c32)cc1	none
Cc1ccc(C(=O)NCC(=O)N2CCCCCCC2)cc1	none
CN(Cc1c(F)cccc1Cl)C(=O)c1ccc(COc2ccccc2)cc1	none
Cc1ccc(-n2nnnc2SCC(=O)N2CCNC2=O)cc1C	Apaf-1 act -448 | Rh110 act interf inactive | Apaf-1 act conf inactive
CCCC(C(=O)NC(C)(C)C)N(Cc1ccc(F)cc1)C(=O)c1snc(C(N)=O)c1N (stereo unspecified)	Apaf-1 act -107.9 | Rh110 act interf inactive | Apaf-1 act conf inactive
O=C(O)c1cccc(NC2=C(N3CCOCC3)C(=O)c3ccccc3C2=O)c1	none
Cc1ccc(C)c(NC(=S)Nc2cccc3cnccc23)c1	none
CC[C@@H](C)[C@@H]1CN([C@@H](CN2CCC[C@H]2CN2C(N)=NC[C@H]2CC(C)C)C(C)C)C(=N)N1CCc1ccc(Cl)c(Cl)c1	none
CCOc1ccc(C(=O)C(C)=O)c(OCC)c1	Apaf-1 act -43.8 | Rh110 act interf inactive | Apaf-1 act conf inactive
CC(=O)c1ccc(NC(=S)Nc2cccc3ccccc23)cc1	none
COc1cc(/C=C2/C(=O)N(c3ccc([N+](=O)[O-])cc3)N=C2N2CCOCC2)ccc1O	none
CCOC(=O)c1nn(-c2ccccc2C)c(=O)c2c(N)scc12	none
C(=Nc1cccc2c(N=Cc3ccco3)cccc12)c1ccco1	none
Cc1cc(C)c2nc(N(CCCN(C)C)C(=O)c3ccc4c(c3)CCCC4)sc2c1	none
N#Cc1c(/N=C/c2ccco2)sc2c1CCCCC2	Apaf-1 act -169.2 | Rh110 act interf inactive | Apaf-1 act conf inactive
COc1ccc2[nH]c3c(C)c4ccncc4c(C)c3c2c1	none
CCn1nc(C)c(NC(=O)CCSc2nc(-c3ccco3)cc(C(F)(F)F)n2)c1C	Apaf-1 act -245.6 | Rh110 act interf inactive | Apaf-1 act conf inactive
CCN(CC)C(=O)N1CCN(S(=O)(=O)c2ccccc2)CC1	Apaf-1 act -81.5 | Rh110 act interf inactive | Apaf-1 act conf inactive
Cc1nc2sccn2c(=O)c1CCN1CCC(=C(c2ccc(F)cc2)c2ccc(F)cc2)CC1	none
CCOC(=O)c1c2c(n(C)c1COC)C(=O)C(=O)c1ccc(Br)cc1-2	none
CCN1CCN(Cc2ccc(NC(=O)c3cc(NC(=O)C4=NN(c5ccccc5)C(=O)C4)cc(OC)c3)cc2C(F)(F)F)CC1	none
Cc1ccc2nc(N(CCCN(C)C)C(=O)c3ccc(S(=O)(=O)N4CCc5ccccc5C4)cc3)sc2c1	none
CCCCCCCCCCC[N+](C)(C)CC/C=C1/c2ccccc2Sc2ccc(Cl)cc21	none
O=C(COC(=O)c1cccc(Cl)c1)NCCN1C(=O)CSC1=O	Apaf-1 act -46.3 | Rh110 act interf inactive | Apaf-1 act conf inactive
Nc1cc(N)c(OCC(F)(F)F)cc1OCC(F)(F)F	none
CS(=O)(=O)c1nc(-c2ccc(Br)cc2)cc(-c2ccccc2)c1C#N	none
COc1cc2c3nnc(-c4ccc(F)cc4)c-3cn(Cc3cccc(C)c3)c2cc1OC	none
C#CCOCCOCCOCCNc1nc(N2CCN(C(=O)[C@H](CCCCN)n3cc(CCCC)nn3)CC2)nc(N2CCN(C(=O)[C@H](CCCCN)n3cc(CCCC)nn3)CC2)n1	none
O=C(NC1CC1)c1cc2ccccc2o1	Apaf-1 act -363.2 | Rh110 act interf inactive | Apaf-1 act conf inactive
O=C(COc1ccccc1)NCC(=O)NC1CCCCC1	Apaf-1 act -40.0 | Rh110 act interf inactive | Apaf-1 act conf inactive
CC(=O)c1ccc(Nc2nc(-c3cccnc3)cs2)cc1	Apaf-1 act -208 | Rh110 act interf inactive | Apaf-1 act conf inactive
CCc1cc2c(=O)nc3n(c2s1)Cc1ccccc1/C3=C(/O)c1cccc([N+](=O)[O-])c1	Apaf-1 act -198 | Rh110 act interf inactive | Apaf-1 act conf inactive
COc1ccc(NS(=O)(=O)c2cccc(C(=O)N/N=C/c3cn(-c4ccccc4)nc3-c3ccc(OC)cc3)c2)cc1	Apaf-1 act -45
CCOC(=O)c1nn(-c2ccc(C)c(C)c2)c(=O)c2c(N)scc12	none
COC(=O)c1cc(S(=O)(=O)NCc2cccc(Br)c2)c[nH]1	Apaf-1 act -53 | Rh110 act interf inactive | Apaf-1 act conf inactive
Cn1c(C(=O)N2CCN(c3nc4ccccc4s3)CC2)cc2sccc21	none
COCC(C)N1C(=O)Cc2c1nc(N)c1c(N)nc(N3CCN(c4ccccc4F)CC3)c(C#N)c21 (stereo unspecified)	none
Cc1ccc(NC(=O)CN2C(=O)S/C(=C/c3ccc(-c4cc(C(=O)O)ccc4C)o3)C2=O)cc1C	none
O=c1[nH]c(=O)c2nc3c4ccccc4c4ccccc4c3nc2[nH]1	Apaf-1 act -42.7 | Rh110 act interf inactive | Apaf-1 act conf inactive
COc1ccc(O)c(C(c2c(C)[nH][nH]c2=O)c2c(C)[nH][nH]c2=O)c1	none
CN(C)CCC(c1ccccc1)c1ccccn1 (stereo unspecified)	none
Cc1cccc(-c2nnc3sc(-c4ccccc4C)nn23)c1	Apaf-1 act -48.6 | Rh110 act interf inactive | Apaf-1 act conf inactive
Nc1c(Br)cc(Br)cc1CNC1CCC(O)CC1 (stereo unspecified)	none
OCCNC(=S)Nc1ccc2nsnc2c1	none
C=CCC[C@@H](Cc1ccc(F)cc1)C(=O)OC[C@H]1CCCN1C(=O)[C@@H](CC=C)CC(=O)N[C@H](CO)Cc1ccccc1	none
CC1(C(=O)Nc2cccc3ccccc23)CC1(Br)Br (stereo unspecified)	none
O=C(O)c1cc(O)c2c(c1)[C@@H]([C@H]1c3cc(C(=O)O)cc(O)c3C(=O)c3c(O[C@@H]4O[C@H](CO)[C@@H](O)[C@H](O)[C@H]4O)cccc31)c1cccc(OC3O[C@H](CO)[C@@H](O)[C@H](O)[C@H]3O)c1C2=O (stereo partly specified)	none
Cc1cc(C(=O)Nc2ccccc2N2CCCCC2)no1	Apaf-1 act -512 | Rh110 act interf inactive | Apaf-1 act conf inactive
O=C(Nc1ncn[nH]1)c1c(Cl)ccc(Cl)c1Cl	Apaf-1 act -47 | Rh110 act interf inactive | Apaf-1 act conf inactive
O=S(=O)(Nc1cc(Sc2ncn[nH]2)c(O)c2ccccc12)c1ccccc1	none

Bioassay records (PubChem)
